For data set [1], the target named is T1, human mGlu1 WT receptor (Homo sapiens, UniProt Q13255). The data set is described as follows: Calcium mobilization mGlu1 assay. The data set is classed as cell-based.
The target in another data set is hmGlu4 (Homo sapiens, UniProt Q14833). The data set is described as follows: Calcium mobilization assay, mGlu4 PAM activity. It is filed as cell-based. To be noted: n = 3 in triplicate. Background: Calcium assays in cells follow changes in intracellular calcium, usually with a dye or a luminescent sensor.
hmGlu4, sequence (Q14833 33-912): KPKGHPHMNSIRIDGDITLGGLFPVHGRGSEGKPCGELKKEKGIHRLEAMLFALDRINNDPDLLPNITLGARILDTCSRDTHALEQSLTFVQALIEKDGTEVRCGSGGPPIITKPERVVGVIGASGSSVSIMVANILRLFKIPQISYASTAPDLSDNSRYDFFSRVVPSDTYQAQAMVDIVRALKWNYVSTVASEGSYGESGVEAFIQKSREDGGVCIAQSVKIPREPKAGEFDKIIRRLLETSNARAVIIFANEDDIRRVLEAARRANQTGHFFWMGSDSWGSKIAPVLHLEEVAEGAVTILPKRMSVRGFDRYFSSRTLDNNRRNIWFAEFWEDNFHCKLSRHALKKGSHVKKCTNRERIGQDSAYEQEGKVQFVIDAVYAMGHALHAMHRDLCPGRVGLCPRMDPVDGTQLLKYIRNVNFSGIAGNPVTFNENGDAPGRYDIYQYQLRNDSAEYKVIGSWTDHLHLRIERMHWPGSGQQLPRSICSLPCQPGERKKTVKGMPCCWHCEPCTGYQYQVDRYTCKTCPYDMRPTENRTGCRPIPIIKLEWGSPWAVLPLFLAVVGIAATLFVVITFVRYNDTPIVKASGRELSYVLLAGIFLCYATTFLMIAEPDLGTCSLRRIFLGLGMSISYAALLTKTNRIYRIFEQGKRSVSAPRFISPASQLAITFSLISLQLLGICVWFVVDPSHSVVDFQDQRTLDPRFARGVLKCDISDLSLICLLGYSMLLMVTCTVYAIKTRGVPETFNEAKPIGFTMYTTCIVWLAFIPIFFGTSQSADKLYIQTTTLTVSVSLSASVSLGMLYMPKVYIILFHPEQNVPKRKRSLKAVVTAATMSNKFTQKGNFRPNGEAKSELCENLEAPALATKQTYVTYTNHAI
The next data set deals with rat mGlu1 WT receptors (Rattus norvegicus, UniProt P23385). Description: Calcium mobilization concentration-response curves on rat mGlu1. It is filed as cell-based.
rat mGlu1 WT receptors, sequence (P23385 19-1199): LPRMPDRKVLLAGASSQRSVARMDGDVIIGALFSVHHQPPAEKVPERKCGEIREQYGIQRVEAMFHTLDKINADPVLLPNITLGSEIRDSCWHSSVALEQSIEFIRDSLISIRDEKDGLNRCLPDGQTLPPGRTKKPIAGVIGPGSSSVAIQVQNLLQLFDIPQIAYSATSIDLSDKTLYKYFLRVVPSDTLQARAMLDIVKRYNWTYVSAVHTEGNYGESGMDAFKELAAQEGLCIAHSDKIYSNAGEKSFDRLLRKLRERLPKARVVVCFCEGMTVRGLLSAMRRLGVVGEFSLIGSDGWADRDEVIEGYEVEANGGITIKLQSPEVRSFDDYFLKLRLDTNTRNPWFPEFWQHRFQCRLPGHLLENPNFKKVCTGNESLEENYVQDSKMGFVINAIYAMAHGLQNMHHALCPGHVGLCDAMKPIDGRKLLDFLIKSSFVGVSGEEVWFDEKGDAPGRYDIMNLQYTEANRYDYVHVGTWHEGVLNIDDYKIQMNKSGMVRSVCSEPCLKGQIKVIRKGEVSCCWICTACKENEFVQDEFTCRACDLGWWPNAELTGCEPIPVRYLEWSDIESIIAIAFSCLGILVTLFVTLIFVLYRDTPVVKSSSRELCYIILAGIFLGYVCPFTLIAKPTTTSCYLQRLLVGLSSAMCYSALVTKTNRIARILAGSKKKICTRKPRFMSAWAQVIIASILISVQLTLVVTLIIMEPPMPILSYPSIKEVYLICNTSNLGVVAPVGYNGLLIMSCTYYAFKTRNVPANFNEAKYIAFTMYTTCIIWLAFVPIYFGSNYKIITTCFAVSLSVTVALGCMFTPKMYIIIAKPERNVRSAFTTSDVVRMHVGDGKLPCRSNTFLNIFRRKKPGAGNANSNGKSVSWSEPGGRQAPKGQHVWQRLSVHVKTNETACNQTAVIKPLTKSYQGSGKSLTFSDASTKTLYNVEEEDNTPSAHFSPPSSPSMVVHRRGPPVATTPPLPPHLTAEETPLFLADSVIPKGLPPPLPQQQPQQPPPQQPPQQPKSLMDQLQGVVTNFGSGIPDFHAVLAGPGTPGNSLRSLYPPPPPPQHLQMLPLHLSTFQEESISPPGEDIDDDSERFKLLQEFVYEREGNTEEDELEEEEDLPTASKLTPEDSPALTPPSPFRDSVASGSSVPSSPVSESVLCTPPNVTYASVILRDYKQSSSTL
Data set [2] can be described thus: In vitro intrinsic and hepatic clearance, human. It is filed as in vitro ADME.
Data set [3] can be described thus: In vitro intrinsic and hepatic clearance, rat. It is filed as in vitro ADME.
Data set [4] can be described thus: Plasma free fraction, human plasma. It is filed as in vitro ADME.
Data set [5] can be described thus: Plasma free fraction, rat plasma. It is filed as in vitro ADME.
Data set [6] can be described thus: Ex vivo metabolism/stability in human plasma. The data set is classed as in vitro ADME. To be noted: 10 μM incubation, 37 °C, 4 h, mass spectrometry. The essentials: (§1)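 Test compound at 10 μM incubation concentration in rat or human plasma at 37 °C. Samples were taken at 0 and 4 h and analysed by mass spectrometry for remaining parent and for metabolites formed.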

The nature of data set [7]: Ex vivo metabolism/stability in rat plasma. The data set is classed as in vitro ADME. To be noted: 10 μM incubation, 37 °C, 4 h, mass spectrometry. The essentials: as §1
The test system of another data set is Male C57Bl/6 mice. Description: Behavioral convulsions, modified Racine score. The data set is classed as in vivo. The following applies: for behavioral convulsions (modified Racine score 0–5): 10% Tween 80, monitored 3 h, n = 3. The method in brief: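 Male C57Bl/6 mice (25–30 g) got a single ip dose of test compound (100 mg/kg) or a reference mGlu5 ago-PAM (1 or 3 mg/kg). Behavior was watched continuously for 3 h and convulsions were scored on a modified Racine scale (0–5).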

Another data set has as its system mGlu2. Description: Standard fold-shift selectivity assay. The data set is classed as cell-based. The following applies: 10 μM compound.
The subject of data set [8] is human mGlu1 mutant receptors (P729T, A683E, Y632H, P1014S). It is filed as cell-based. To be noted: noted at compound concentrations above 1 μM.
Data set [9] relates to CA3 pyramidal cell body layer in a mouse hippocampal slice preparation. The data set is described as follows: Extracellular recording of spontaneous spike. The essentials:
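Hippocampal slices with extracellular recording from the CA3 pyramidal cell body layer. Frequency of spontaneous activity was tracked before, during and after bath application and washout of test compound (10 μM) or DHPG (50 μM, positive control). Each was compared with baseline by paired t test, n = 6 per treatment.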

For data set [10], the target named is T1, human mGlu1 WT receptor. Description: Fold-shift of glutamate concentration-response curve, human mGlu1 WT cells. It is filed as cell-based. To be noted: 10 μM compound.
A further data set can be described thus: Rat iv PK. It is filed as in vivo. To be noted: rat iv PK (0.2 mg/kg).

Entries after “also recorded” stand apart in the source; their conditions may differ.

T1 sequence (Q13255 19-1194): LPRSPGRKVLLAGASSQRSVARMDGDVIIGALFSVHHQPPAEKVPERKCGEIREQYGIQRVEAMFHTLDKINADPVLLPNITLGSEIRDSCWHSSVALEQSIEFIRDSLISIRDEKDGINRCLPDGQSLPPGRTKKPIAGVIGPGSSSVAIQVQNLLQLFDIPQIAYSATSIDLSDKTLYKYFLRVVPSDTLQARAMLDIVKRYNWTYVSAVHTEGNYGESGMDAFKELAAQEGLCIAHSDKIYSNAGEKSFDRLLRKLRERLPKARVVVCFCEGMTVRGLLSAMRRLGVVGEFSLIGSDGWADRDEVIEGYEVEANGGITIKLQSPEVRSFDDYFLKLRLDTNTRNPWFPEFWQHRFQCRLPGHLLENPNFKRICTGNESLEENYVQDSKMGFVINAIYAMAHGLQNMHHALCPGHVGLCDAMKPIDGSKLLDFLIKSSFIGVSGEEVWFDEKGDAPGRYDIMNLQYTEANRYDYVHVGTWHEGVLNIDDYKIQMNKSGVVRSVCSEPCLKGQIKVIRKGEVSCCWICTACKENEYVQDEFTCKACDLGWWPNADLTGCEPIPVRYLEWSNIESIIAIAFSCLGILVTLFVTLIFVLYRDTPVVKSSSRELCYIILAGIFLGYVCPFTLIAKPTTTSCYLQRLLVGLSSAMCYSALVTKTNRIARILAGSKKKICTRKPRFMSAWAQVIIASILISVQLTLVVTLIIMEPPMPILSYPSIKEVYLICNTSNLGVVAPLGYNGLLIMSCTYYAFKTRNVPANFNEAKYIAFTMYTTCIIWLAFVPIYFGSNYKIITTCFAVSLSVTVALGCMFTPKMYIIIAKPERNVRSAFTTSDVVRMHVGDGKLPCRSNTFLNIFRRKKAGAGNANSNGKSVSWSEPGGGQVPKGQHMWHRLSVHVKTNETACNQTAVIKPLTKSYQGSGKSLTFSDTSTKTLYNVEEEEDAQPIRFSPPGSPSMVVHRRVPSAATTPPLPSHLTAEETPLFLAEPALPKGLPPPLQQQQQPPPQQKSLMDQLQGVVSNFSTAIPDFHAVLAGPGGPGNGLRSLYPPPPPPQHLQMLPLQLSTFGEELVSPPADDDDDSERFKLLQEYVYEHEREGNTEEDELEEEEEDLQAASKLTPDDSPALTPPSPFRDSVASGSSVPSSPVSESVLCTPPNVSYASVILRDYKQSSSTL

On to `O=C(Nc1ccc(N2C(=O)c3ccccc3C2=O)c(Cl)c1)c1cnco1` [9d], for which the “mGlu1 PAM activity in words” value on human mGlu1 WT receptor [1] was “inactive”.
The same measure, in the same setting: in the case of `O=C(Nc1ccc(N2C(=O)c3ccccc3C2=O)c(Cl)c1)c1ncco1` [9e] it was “inactive”; in that of `O=C(Nc1ccc(N2C(=O)c3ccccc3C2=O)c(Cl)c1)c1cncs1` [9i], “inactive”.
Turning to `O=C(Nc1ccc(N2C(=O)c3ccccc3C2=O)c(Cl)c1)C1CCCO1` (stereo not drawn) [9n], at human mGlu1 WT receptor [1], the “mGlu1 PAM activity in words” value is “inactive”.
As to `O=C(Nc1ccc(N2C(=O)c3ccccc3C2=O)c(Cl)c1)c1cc2ccccc2o1` [10m], the “mGlu1 PAM activity in words” value on human mGlu1 WT receptor [1] is “inactive”.
As for `O=C(Nc1ccc(N2C(=O)c3ccccc3C2=O)c(Cl)c1)c1coc2ccccc12` [10n], the “mGlu1 PAM activity in words” value at human mGlu1 WT receptor [1] is “inactive”.
Consider `Cc1ccoc1C(=O)Nc1ccc(N2C(=O)c3cccc(Cl)c3C2=O)c(Cl)c1` [17c, N-(3-Chloro-4-(4-chloro-1,3-dioxoisoindolin-2-yl)phenyl)-3-methylfuran-2-carboxamide], for which the “hmGlu4 pEC50 (±SEM)” value at hmGlu4 came to 5.94 ± 0.22.
Take `Cc1ccoc1C(=O)Nc1ccc(N2C(=O)c3ccc(Cl)cc3C2=O)c(Cl)c1` [17d, N-(3-Chloro-4-(5-chloro-1,3-dioxoisoindolin-2-yl)phenyl)-3-methylfuran-2-carboxamide]: the “rat mGlu1 pEC50” value at rat mGlu1 WT receptors worked out at 6.95 ± 0.13. For the same compound, the “human CLINT” value in data set [2] turned out to be 0.174 L/h/kg. In data set [3], the “rat CLHEP” value was found to be 1.03 L/h/kg and the “rat CLINT” value was found to be 1.37 L/h/kg. For the same compound, in data set [4], the human fu plasma result is “unstable”. Also, the rat fu plasma result in data set [5] is “unstable”. Besides, the “parent compound remaining in human plasma” value in data set [6] is on record as “no parent 17d remains”. Also, the “parent compound remaining in rat plasma” value in data set [7] is listed as “no parent 17d remains”. Also, the “behavioral convulsions (modified Racine score 0–5)” value (“behavioral convulsions” below) with Male C57Bl/6 mice (100 mg/kg ip) is “no measurable behavioral disturbances at any time point; also recorded: no adverse effects”.
As for `Cc1ccoc1C(=O)Nc1ccc(N2C(=O)c3cccc(F)c3C2=O)c(Cl)c1` [17e, N-(3-Chloro-4-(4-fluoro-1,3-dioxoisoindolin-2-yl)phenyl)-3-methylfuran-2-carboxamide], the “hmGlu4 pEC50 (±SEM)” value at hmGlu4 is recorded as 5.95 ± 0.16. Also, the “fold shift of glutamate CRC at mGlu2” value in the data set on mGlu2 is recorded as below 2 fold. In addition, the “ago-PAM activity across all four mutants” value in data set [8] is at most 40%. In data set [2], the “human CLHEP” value turned out to be 0.162 L/h/kg and the “human CLINT” value was determined as 0.186 L/h/kg. Moreover, in [3], the “rat CLHEP” value is 3.14 L/h/kg and the “rat CLINT” value amounted to 12.4 L/h/kg. For the same compound, the “induction of epileptiform activity in CA3” value in data set [9] (10 μM bath application) is reported as “did not induce epileptiform activity; also recorded: does not induce epileptiform activity”. Also, the “behavioral convulsions” value in the data set with Male C57Bl/6 mice (100 mg/kg ip) is “no measurable behavioral disturbances at any time point; also recorded: no adverse effects”.
For the compound `Cc1ccoc1C(=O)Nc1ccc(N2C(=O)c3ccc(F)cc3C2=O)c(Cl)c1` [17f, N-(3-Chloro-4-(5-fluoro-1,3-dioxoisoindolin-2-yl)phenyl)-3-methylfuran-2-carboxamide], the “agonism at the highest concentration” value at human mGlu1 WT receptor [10] is reported as below 20%.
One may read the clearance as the volume of plasma or blood freed of the substance per unit of time. For the compound `Cc1ccoc1C(=O)Nc1ccc(N2C(=O)c3ccncc3C2=O)c(Cl)c1` [17g, N-(3-Chloro-4-(1,3-dioxo-1,3-dihydro-2H-pyrrolo[3,4-c]-pyridin-2-yl)phenyl)-3-methylfuran-2-carboxamide], the “rat mGlu1 pEC50” value on rat mGlu1 WT receptors came out at 6.95 ± 0.15. Also, in [2], the “human CLINT” value stood at 10 L/h/kg. Moreover, in [3], the “rat CLHEP” value worked out at 3.58 L/h/kg and the “rat CLINT” value amounted to 24.3 L/h/kg. The human fu plasma entry in [4] is “unstable”. The CLp in “Rat iv PK” came out at 22.9 L/h/kg. In “Rat iv PK” (rat, plasma, iv, 0.2 mg/kg, CLp), this compound displayed a clearance of 17 L/h/kg. Also, the “behavioral convulsions” value in the data set on Male C57Bl/6 mice (100 mg/kg ip) was “no measurable behavioral disturbances at any time point; also recorded: no adverse effects”.
Take `N[C@H](C(=O)O)c1cc(O)cc(O)c1` [DHPG, S-3,5-dihydroxyphe-nylglycine, reference compound]: the “induction of epileptiform activity in CA3” value in data set [9] (50 μM, positive control) is on record as “induced marked epileptiform activity”.
Turning to `O=C(Nc1nc(C(F)(F)F)co1)C1c2ccccc2Oc2ccccc21` [compound 5, reference compound], the “human CLINT” value in data set [2] was found to be 15.7 L/h/kg. For the same compound, in data set [3], the “rat CLHEP” value amounted to 3.8 L/h/kg and the “rat CLINT” value was 39.7 L/h/kg. Moreover, in the data set with Male C57Bl/6 mice (100 mg/kg ip), the “behavioral convulsions” value is on record as “no adverse effects”.
For `O=C(Nc1ccc(N2C(=O)c3cccc(Cl)c3C2=O)c(Cl)c1)c1ncccc1Cl` [compound 8, reference compound], in data set [2], the “human CLINT” value came out at 1.03 L/h/kg. Besides, the “rat CLINT” value in [3] was determined as 2.39 L/h/kg. Moreover, the human fu plasma result in data set [4] is on record as “unstable”. For the same compound, in [5], the rat fu plasma result is given as “unstable”.
With `C[C@@H](NC(=O)c1ccc(C#Cc2cccc(F)c2)cn1)C(C)(C)O` [compound 18, (R)-5-((3-fluorophenyl)ethynyl)-N-(3-hydroxy-3-methylbutan-2-yl)picolinamide, reference compound], in the data set on Male C57Bl/6 mice (1 or 3 mg/kg ip), the “time of peak convulsion responses after administration” value is recorded as “approximately 5 min” and the “behavioral convulsions” value is “severe, dose-dependent behavioral manifestations of seizure activity; also recorded: Severe, dose-dependent behavioral convulsions”.

Values taken from article PMC4839290 (Journal of medicinal chemistry, 2015).
